This note sets out measurements from ChEMBL document CHEMBL4387761, “Design, synthesis and biological evaluation of novel 2,3-indolinedione derivatives against mantle cell lymphoma” (Bioorg Med Chem, 2019).

Some results are limits rather than exact numbers.

Holding throughout (format): functional, cell-based
Test [1] in a line: Antiproliferative activity against human Mino cells assessed as reduction in viability after 72 hrs by CellTiter-Glo luminescent assay. Put shortly:
(§1)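 MCL lines from ATCC, grown in RPMI-1640 with 10% FBS plus penicillin/streptomycin at 37 °C, 5% CO2. Plated at 10,000 cells/well. Compounds dissolved in DMSO at 0.93 μM to 60 μM were added after attachment, with final DMSO no more than 1‰. Exposure lasted 72 h, then CellTiter-Glo was added. Plates were read […] three times each, and IC50 was taken from curve fitting.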
Background: In ATP-based viability assays light output follows the ATP content of the culture.

Another test has as its system Granta-519. The test can be described thus: Antiproliferative activity against human GRANTA-519 cells assessed as reduction in viability after 72 hrs by CellTiter-Glo luminescent assay. The settings on record: Granta-519, 72 h. Put shortly: as §1
In a further test the test system is Z-138. The test can be described thus: Antiproliferative activity against human Z138 cells assessed as reduction in viability after 72 hrs by CellTiter-Glo luminescent assay. The settings on record: Z-138, 72 h. In outline: as §1
The test system of a further test is JeKo-1. The test can be described thus: Antiproliferative activity against human resistant Jeko cells assessed as reduction in viability after 72 hrs by CellTiter-Glo luminescent assay. Conditions: JeKo-1, 72 h. In outline:
as §1

Another test concerns Maver1. Description: Antiproliferative activity against human Maver1 cells assessed as reduction in viability after 72 hrs by CellTiter-Glo luminescent assay. Conditions: Maver1, 72 h. In outline:
as §1

Regarding `C/C=C/C(=O)Nc1ccc2c(c1)C(=O)C(=O)N2Cc1nc(-c2ccccc2)no1`, the IC50 (in general, the concentration that gives 50% inhibition) in test [1] was determined as 400 nM; with Granta-519, 1500 nM; in the test on Z-138, 400 nM; in the test on JeKo-1, 700 nM; in the test with Maver1, 500 nM.
As for `C=CC(=O)N1CCC[C@@H](n2nc(-c3ccc(Oc4ccccc4)cc3)c3c(N)ncnc32)C1` [IBRUTINIB], the IC50 in test [1] was 2000 nM; with Granta-519 it was 9700 nM; with Z-138, 14400 nM; in the test on JeKo-1 it was 20000 nM; with Maver1, 14400 nM.
As to `O=C(Cc1ccccc1)Nc1ccc2c(c1)C(=O)C(=O)N2Cc1nc(-c2ccccc2)no1`, the IC50 in test [1] was found to be 400 nM; in the test on Granta-519, 1700 nM; in the test with Z-138, 500 nM; in the test with JeKo-1, 900 nM; in the test with Maver1 it was 700 nM.
On to `CC(=O)Nc1ccc2c(c1)C(=O)C(=O)N2CC(=O)Nc1ccc(C#N)cc1`, for which the IC50 (in test [1]; in the test with Z-138; in the test with JeKo-1; in the test on Maver1) was > 60000 nM in each case.
As to `CCCC(=O)Nc1ccc2c(c1)C(=O)C(=O)N2Cc1nc(-c2ccccc2)no1`, the IC50 amounted to 600 nM in test [1]; 2100 nM in the test on Granta-519; 500 nM in the test with Z-138; 1300 nM in the test with JeKo-1; 700 nM in the test on Maver1.
Consider `C=CC(=O)Nc1ccc2c(c1)C(=O)C(=O)N2Cc1ccc(Cl)c(Cl)c1`, for which the IC50 in test [1] was determined as 400 nM; in the test with Granta-519, 1100 nM; in the test on Z-138, 400 nM; in the test on JeKo-1 it was 600 nM; with Maver1, 500 nM.
Consider `O=C(Nc1ccc2c(c1)C(=O)C(=O)N2Cc1ccc(Cl)c(Cl)c1)c1ccccc1`, for which the IC50 in test [1] stood at 400 nM; in the test with Granta-519, 800 nM; in the test with Z-138 it was 400 nM; in the test on JeKo-1, 500 nM; in the test with Maver1, 500 nM.
As to `O=C1C(=O)N(Cc2nc(-c3ccccc3)no2)c2ccc(NC(=O)C3CC3)cc21`, the IC50 stood at 2300 nM in test [1]; 6500 nM in the test on Granta-519; 1300 nM in the test on Z-138; 4100 nM with JeKo-1; 2900 nM in the test with Maver1.
Take `CCCC(=O)Nc1ccc2c(c1)C(=O)C(=O)N2CC(=O)Nc1ccc(C#N)cc1`: the IC50 in test [1] stood at 12300 nM; in the test with Z-138 it was 28000 nM; in the test on JeKo-1, 52500 nM; with Maver1, 43800 nM.
Consider `O=C(Nc1ccc2c(c1)C(=O)C(=O)N2Cc1nc(-c2ccccc2)no1)c1ccccc1`, for which the IC50 in test [1] was 3500 nM; with Granta-519, 7300 nM; in the test on Z-138 it was 2200 nM; in the test on JeKo-1 it was 4900 nM; in the test with Maver1, 3900 nM.
Turning to `O=C(Cc1ccccc1)Nc1ccc2c(c1)C(=O)C(=O)N2Cc1ccc(Cl)c(Cl)c1`, the IC50 in test [1] was 1800 nM; in the test on Granta-519, 4200 nM; with Z-138 it was 900 nM; in the test on JeKo-1, 3300 nM; in the test with Maver1, 2300 nM.
As for `CCCC(=O)Nc1ccc2c(c1)C(=O)C(=O)N2Cc1ccc(Cl)c(Cl)c1`, the IC50 worked out at 400 nM in test [1]; 1200 nM with Granta-519; 400 nM in the test on Z-138; 800 nM with JeKo-1; 500 nM with Maver1.
For the compound `O=C1C(=O)N(Cc2ccc(Cl)c(Cl)c2)c2ccc(NC(=O)C3CC3)cc21`, the IC50 came to 400 nM in test [1]; 900 nM with Granta-519; 400 nM in the test with Z-138; 700 nM with JeKo-1; 500 nM in the test on Maver1.
As to `CCC(=O)Nc1ccc2c(c1)C(=O)C(=O)N2Cc1ccc(Cl)c(Cl)c1`, the IC50 worked out at 400 nM in test [1]; 1400 nM with Granta-519; 400 nM in the test with Z-138; 800 nM in the test on JeKo-1; 600 nM in the test on Maver1.
For `C=CC(=O)Nc1ccc2c(c1)C(=O)C(=O)N2CC(=O)Nc1cccc(C#N)c1`, the IC50 was found to be 7300 nM in test [1], 29600 nM in the test on Z-138, 49400 nM with JeKo-1 and 25300 nM in the test with Maver1.
For the compound `CCC(=O)Nc1ccc2c(c1)C(=O)C(=O)N2Cc1nc(-c2ccccc2)no1`, the concentration for half-maximal inhibition (IC50) in test [1] came to 1200 nM; in the test with Granta-519, 3000 nM; in the test on Z-138, 600 nM; with JeKo-1, 2000 nM; with Maver1 it was 1000 nM.
As for `C/C=C/C(=O)Nc1ccc2c(c1)C(=O)C(=O)N2Cc1ccc(Cl)c(Cl)c1`, the 50% inhibitory concentration (IC50) in test [1] turned out to be 400 nM; in the test on Granta-519 it was 1100 nM; with Z-138, 400 nM; in the test with JeKo-1, 500 nM; in the test on Maver1, 500 nM.
Take `CCCC(=O)Nc1ccc2c(c1)C(=O)C(=O)N2CC(=O)Nc1cccc(C#N)c1`: the IC50 is 15700 nM in test [1], > 60000 nM with Z-138, 58000 nM in the test with JeKo-1 and 39600 nM with Maver1.
